Experimental data published in ChEMBL document CHEMBL4715843, “NO-releasing STAT3 inhibitors suppress BRAF-mutant melanoma growth” (Eur J Med Chem, 2020).
Active and inactive are the calls of the source. The rule behind the calls is not given here.

Assays:
[1] = molecular target: T1, Signal transducer and activator of transcription 3 (Homo sapiens, UniProt P40763); test: Inhibition of STAT3 in human SB-590885-resistant 451Lu cells assessed as reduction in PAX3 expression measured after 12 hrs by Western blot analysis; conditions: dose 10-25 µM
T1 sequence (P40763 whole entry): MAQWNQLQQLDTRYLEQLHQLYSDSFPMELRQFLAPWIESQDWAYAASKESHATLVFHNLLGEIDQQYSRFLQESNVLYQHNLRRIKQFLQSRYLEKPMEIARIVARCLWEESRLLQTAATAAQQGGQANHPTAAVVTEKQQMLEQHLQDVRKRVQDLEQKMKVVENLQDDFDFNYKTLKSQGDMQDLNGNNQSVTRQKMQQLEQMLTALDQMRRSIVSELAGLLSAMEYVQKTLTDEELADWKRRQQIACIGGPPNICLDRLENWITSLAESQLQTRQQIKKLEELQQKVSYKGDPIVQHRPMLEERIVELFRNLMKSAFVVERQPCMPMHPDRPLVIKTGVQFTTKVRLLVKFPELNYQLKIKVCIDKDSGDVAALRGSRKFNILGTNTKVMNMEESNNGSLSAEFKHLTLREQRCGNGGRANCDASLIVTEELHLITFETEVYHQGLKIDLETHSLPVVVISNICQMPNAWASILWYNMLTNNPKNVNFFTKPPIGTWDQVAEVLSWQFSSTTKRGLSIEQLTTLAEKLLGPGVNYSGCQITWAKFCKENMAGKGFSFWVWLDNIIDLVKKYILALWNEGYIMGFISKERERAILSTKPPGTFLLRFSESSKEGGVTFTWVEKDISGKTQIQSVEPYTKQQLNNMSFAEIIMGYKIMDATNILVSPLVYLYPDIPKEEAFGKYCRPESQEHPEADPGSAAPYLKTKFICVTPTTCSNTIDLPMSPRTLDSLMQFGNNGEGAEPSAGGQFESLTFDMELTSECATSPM
Procedure, shortened: (§1)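 451 Lu and MEL 1617 pairs, sensitive and resistant; resistant lines maintained in RPMI with 1 µM PLX4720. Treated with 10 and 25 µM for 12 h versus DMSO. Lysates (60 µg protein, 10% SDS-PAGE) immunoblotted for Ser727- and Tyr705-phospho-STAT3, total STAT3, total PAX3, with actin.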

[2] = molecular target: T1, Signal transducer and activator of transcription 3; test: Inhibition of STAT3 phosphorylation at S727 residue in human SB-590885-resistant 451Lu cells measured after 12 hrs by Western blot analysis; conditions: dose 10-25 µM; procedure, shortened: as §1
[3] = molecular target: T1, Signal transducer and activator of transcription 3; test: Inhibition of STAT3 phosphorylation at S727 residue in human SB-590885-resistant MEL1617 cells at 10 to 25 uM measured after 12 hrs by Western blot analysis; type: cell-based; conditions: dose 10-25 µM; procedure, shortened: as §1
[4] = molecular target: T1, Signal transducer and activator of transcription 3; test: Inhibition of STAT3 phosphorylation at Y705 residue in human SB-590885-sensitive MEL1617 cells at 10 to 25 uM measured after 12 hrs by Western blot analysis; type: cell-based; conditions: dose 10-25 µM; procedure, shortened: as §1
[5] = molecular target: T1, Signal transducer and activator of transcription 3; test: Inhibition of STAT3 in human SB-590885-sensitive 451Lu cells assessed as reduction in PAX3 expression measured after 12 hrs by Western blot analysis; conditions: dose 10-25 µM; procedure, shortened: as §1
[6] = Drug metabolism in pH 7.4 phosphate buffer assessed as nitric oxide release at 100 uM measured after 2 hrs by Griess reagent based colorimetric method
Procedure, shortened: (§2)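 Compound at 100 µM was held at room temperature in pH 7.4 phosphate buffer with 5 mM DTT and 2% DMSO for 2 or 48 h. Griess reagent was added, and after 30 min absorbance was read at 548 nm. NO release (mol NO/mol compound) was derived from a sodium nitrite calibration curve.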

[7] = Drug metabolism in pH 7.4 phosphate buffer assessed as nitric oxide release at 100 uM measured after 48 hrs by Griess reagent based colorimetric method; procedure, shortened: as §2
[8] = molecular target: T1, Signal transducer and activator of transcription 3; test: Inhibition of STAT3 phosphorylation at S727 residue in human SB-590885-sensitive 451Lu cells measured after 12 hrs by Western blot analysis; conditions: dose 10-25 µM; procedure, shortened: as §1
[9] = molecular target: T1, Signal transducer and activator of transcription 3; test: Inhibition of STAT3 in human SB-590885-resistant MEL1617 cells assessed as reduction in PAX3 expression at 10 to 25 uM measured after 12 hrs by Western blot analysis; type: cell-based; conditions: dose 10-25 µM; procedure, shortened: as §1
[10] = molecular target: T1, Signal transducer and activator of transcription 3; test: Inhibition of STAT3 phosphorylation at Y705 residue in human SB-590885-resistant MEL1617 cells at 10 to 25 uM measured after 12 hrs by Western blot analysis; type: cell-based; conditions: dose 10-25 µM; procedure, shortened: as §1
[11] = molecular target: T1, Signal transducer and activator of transcription 3; test: Inhibition of STAT3 phosphorylation at S727 residue in human SB-590885-sensitive MEL1617 cells at 10 to 25 uM measured after 12 hrs by Western blot analysis; type: cell-based; conditions: dose 10-25 µM; procedure, shortened: as §1
[12] = molecular target: T1, Signal transducer and activator of transcription 3; test: Inhibition of STAT3 phosphorylation at Y705 residue in human SB-590885-sensitive 451Lu cells measured after 12 hrs by Western blot analysis; conditions: dose 10-25 µM; procedure, shortened: as §1
[13] = molecular target: T1, Signal transducer and activator of transcription 3; test: Inhibition of STAT3 phosphorylation at Y705 residue in human SB-590885-resistant 451Lu cells measured after 12 hrs by Western blot analysis; conditions: dose 10-25 µM; procedure, shortened: as §1
[14] = molecular target: T1, Signal transducer and activator of transcription 3; test: Inhibition of STAT3 in human SB-590885-sensitive MEL1617 cells assessed as reduction in PAX3 expression at 10 to 25 uM measured after 12 hrs by Western blot analysis; type: cell-based; conditions: dose 10-25 µM; procedure, shortened: as §1
[15] = tested on: A-375; test: Cytotoxicity against human A-375 cells assessed as inhibition of cell proliferation measured after 48 hrs by MTS assay; type: functional, cell-based; conditions: A-375, 48 h
Procedure, shortened: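 Cells were exposed to a dose range of inhibitor for 48 h, and viability was read by MTS assay in triplicate. GI50 was taken as the concentration giving 50% growth inhibition, averaged from three independent experiments. A375 was cultured in RPMI-1640 with Glutamax. A549 and NCI-H157 were kept in RPMI-1640, and MIA PaCa-2 and U87-MG in DMEM.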

[16] = tested on: MCF-10A; test: Cytotoxicity against human MCF-10A cells assessed as inhibition of cell proliferation by MTS assay; type: cell-based
[17] = tested on: HFF; test: Cytotoxicity against HFF assessed as inhibition of cell proliferation by MTS assay; type: cell-based, Homo sapiens
[18] = molecular target: T1, Signal transducer and activator of transcription 3; test: Inhibition of STAT3 in human SB-590885-resistant 451Lu cells assessed as reduction in STAT3 transcriptional activity measured after 12 hrs by Dual-luciferase reporter gene assay
Procedure, shortened: (§3)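 Cells co-transfected with inducible STAT3-responsive firefly luciferase and constitutive Renilla luciferase constructs (40:1) using Lipofectamine 3000. After 48 h, dose series in DMSO vehicle applied for 12 h, followed by dual-luciferase readout. Firefly signal normalized to Renilla and compared with untreated cells. Run in triplicate; IC50 taken from dose–response curves.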

[19] = molecular target: T1, Signal transducer and activator of transcription 3; test: Inhibition of STAT3 in human SB-590885-sensitive MEL1617 cells assessed as reduction in STAT3 transcriptional activity measured after 12 hrs by Dual-luciferase reporter gene assay; type: cell-based; procedure, shortened: as §3
[20] = Antiproliferative activity against human SB-590885-resistant MEL1617 cells assessed as reduction in cell viability measured after 48 hrs by MTS assay; type: functional, cell-based
Procedure, shortened: (§4)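 Melanoma lines were grown in RPMI-1640 with Glutamax at 37 °C and 5% CO2. The resistant 451 Lu-R and MEL 1617-R sublines were maintained with 1 µM PLX4720. Cells were incubated with vehicle or inhibitor over a dose range, and viability was read by MTS assay in triplicate.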

[21] = molecular target: T1, Signal transducer and activator of transcription 3; test: Inhibition of STAT3 in human SB-590885-resistant MEL1617 cells assessed as reduction in STAT3 transcriptional activity measured after 12 hrs by Dual-luciferase reporter gene assay; type: cell-based; procedure, shortened: as §3
[22] = Antiproliferative activity against human SB-590885-resistant 451Lu cells assessed as reduction in cell viability measured after 48 hrs by MTS assay; type: functional; procedure, shortened: as §4
[23] = molecular target: T1, Signal transducer and activator of transcription 3; test: Inhibition of STAT3 in human SB-590885-sensitive 451Lu cells assessed as reduction in STAT3 transcriptional activity measured after 12 hrs by Dual-luciferase reporter gene assay; procedure, shortened: as §3
[24] = Antiproliferative activity against human SB-590885-sensitive 451Lu cells assessed as reduction in cell viability measured after 48 hrs by MTS assay; type: functional; procedure, shortened: as §4
[25] = Antiproliferative activity against human SB-590885-sensitive MEL1617 cells assessed as reduction in cell viability measured after 48 hrs by MTS assay; type: functional, cell-based; conditions: MEL1617, 48 h; procedure, shortened: as §4
[26] = tested on: A-375; test: Potentiation of compound II-induced cytotoxicity against human A375 cells assessed as compound II IC50 at 12.5 uM measured after 48 hrs by MTS assay (reference value: 16.2 +/- 1.6 uM); type: functional, cell-based; conditions: A-375, 48 h
[27] = molecular target: T1, Signal transducer and activator of transcription 3; test: Displacement of FAM-labeled 5-GpYLPQTV-NH2 from recombinant GST-tagged STAT3 (unknown origin) preincubated for 30 mins followed by FAM-labeled 5-GpYLPQTV-NH2 addition and measured after 30 mins by fluorescence assay; conditions: time 60.0 min
Procedure, shortened: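 GST-STAT3 (2 µM) was bound to GST beads for 1 h at 4 °C in PBS with 0.1% β-mercaptoethanol, then washed. Bead slurry was incubated with compound dilutions (2.25% DMSO, duplicate) and FAM-GpYLPQTV-NH2 peptide. Resin was washed by vacuum filtration and fluorescence read at ex 485/em 535 nm. % displacement was set against the no-compound signal; two independent experiments.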

[28] = tested on: MOLT-4; test: Anticancer activity against human MOLT-4 cells assessed as cell growth inhibition at 10 uM measured after 48 hrs by SRB assay relative to control; type: functional; conditions: read-out: GI
Procedure, shortened: (§5)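 NCI 60-cell-line screen. Cells in RPMI with 5% FBS were plated at 5,000–40,000 cells/well by doubling time and preincubated 24 h at 37 °C. Compound was added at a single 10 µM for 48 h, then cells were fixed with cold TCA (10% final) and stained with 0.4% SRB. Absorbance at 515 nm gave percent growth versus untreated control and time-zero cells.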

[29] = tested on: COLO 205; test: Anticancer activity against human COLO 205 cells assessed as cell growth inhibition at 10 uM measured after 48 hrs by SRB assay; type: functional, cell-based; procedure, shortened: as §5
[30] = tested on: NCI-H522; test: Anticancer activity against human NCI-H522 cells assessed as cell growth inhibition at 10 uM measured after 48 hrs by SRB assay; type: functional, cell-based; procedure, shortened: as §5
[31] = tested on: HL-60(TB); test: Anticancer activity against human HL-60(TB) cells assessed as cell growth inhibition at 10 uM measured after 48 hrs by SRB assay relative to control; type: functional; conditions: read-out: GI
Procedure, shortened: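 NCI 60-cell-line screen, single dose 10 µM, DMSO stock diluted in complete medium with gentamicin. Cells in RPMI with 5% FBS, plated at density set by doubling time, preincubated 24 h, then exposed 48 h at 37 °C, 5% CO2. TCA fixation, SRB staining, absorbance at 515 nm. Percent growth taken relative to untreated control and time-zero cell number.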

[32] = tested on: T47D; test: Anticancer activity against human T47D cells assessed as cell growth inhibition at 10 uM measured after 48 hrs by SRB assay relative to control; type: functional; conditions: read-out: GI; procedure, shortened: as §5
[33] = tested on: RPMI-8226; test: Anticancer activity against human RPMI-8226 cells assessed as cell growth inhibition at 10 uM measured after 48 hrs by SRB assay relative to control; type: functional; conditions: read-out: GI; procedure, shortened: as §5
[34] = tested on: CCRF-CEM; test: Anticancer activity against human CCRF-CEM cells assessed as cell growth inhibition at 10 uM measured after 48 hrs by SRB assay relative to control; type: functional; conditions: read-out: GI; procedure, shortened: as §5
[35] = tested on: K562; test: Anticancer activity against human K562 cells assessed as cell growth inhibition at 10 uM measured after 48 hrs by SRB assay relative to control; type: functional; conditions: read-out: GI; procedure, shortened: as §5
[36] = tested on: A549; test: Anticancer activity against human A549 cells assessed as cell growth inhibition at 10 uM measured after 48 hrs by SRB assay; type: functional, cell-based; procedure, shortened: as §5

SMILES	inhibition [1]	inhibition [2]	inhibition [3]	inhibition [4]	inhibition [5]	Drug metabolism [6]	Drug metabolism [7]	inhibition [8]	inhibition [9]	inhibition [10]	inhibition [11]	inhibition [12]	inhibition [13]	inhibition [14]	IC50 [15]	IC50 [24]	IC50 [25]	also measured
COc1ccc2nc(-c3ccc(OC)c(OC)c3)cc(-c3nnc(SCC(=O)Nc4ccc(/C(C)=N\O)cc4)n3-c3ccccc3)c2c1	inactive	inactive	inactive	inactive	inactive	15%	30%	inactive	inactive	inactive	inactive	inactive	inactive	inactive				
COc1ccc(-c2cc(-c3nnc(SCC(=O)Nc4ccc(/C(C)=N\O)cc4)n3-c3ccccc3)c3cc(OC)ccc3n2)cc1	inactive	inactive	inactive	inactive	inactive	15%	30%	inactive	inactive	inactive	inactive	inactive	inactive	inactive				
O=C(Nc1nnc(-c2ccco2)o1)c1cc(-c2ccccc2)nc2ccccc12															16.2 µM			IC50 ([16]; Homo sapiens, MCF-10A, read-out: IC50): 33.4 µM; IC50 ([17]; Homo sapiens, HFF, read-out: IC50): 72.2 µM
COc1ccc2nc(-c3ccc(Cl)cc3)cc(-c3nnc(SCC(=O)Nc4ccc(/C(C)=N\O)cc4)n3-c3ccccc3)c2c1	inactive	inactive	inactive	inactive	inactive	15%	30%	inactive	inactive	inactive	inactive	inactive	inactive	inactive	> 100 µM	> 50 µM	> 50 µM	IC50 [18]: 40.5 µM; IC50 [19]: 75 µM; IC50 ([20]; Homo sapiens, MEL1617, 48 h, read-out: IC50): > 50 µM; IC50 ([16]; mcf-10a): Not Active; IC50 [21]: 35.2 µM; IC50 ([22]; Homo sapiens, 451Lu, 48 h, read-out: IC50): > 50 µM; IC50 [23]: 54 µM; IC50 [26]: 6.8 µM; IC50 ([17]; hff): Not Active; inhibition [27]: inactive
C=CCn1c(SCC(=O)Nc2ccc(/C(C)=N\O)cc2)nnc1-c1cc(-c2ccc(OC)cc2)nc2ccccc12																		inhibition of growth at 10 µM [28]: 81%; growth inhibition (GI) [29]: Active; growth inhibition (GI) [30]: Active; inhibition of growth at 10 µM [31]: 100%; inhibition of growth at 10 µM [32]: 100%; inhibition of growth at 10 µM [33]: 81%; inhibition of growth at 10 µM [34]: 81%; inhibition of growth at 10 µM [35]: 81%; growth inhibition (GI) [36]: Active
CCCS(=O)(=O)Nc1ccc(F)c(C(=O)c2c[nH]c3ncc(Cl)cc23)c1F [PLX-4720]																0.062 µM	0.084 µM	IC50 ([20]; mel1617): Not Active; IC50 ([22]; 451lu): Not Active
